# Assay outcomes from PubChem BioAssay.
# HUVEC prolif 384: inhibitors of human endothelial cell proliferation | 1.1% of 86,000 active | AID 648 | viability, % at 10 µM (by protocol) | HUVEC proliferation, CellTiter-Glo luminescence, 72 h; active compounds read low;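 active = viability at or below 30%; inactive = viability above 30%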;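 note: 100% = median luminescence of DMSO-only cell control wells on each plate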
# Lung fibro prol: blocks proliferation of human lung fibroblasts. LL 47 human lung fibroblast viability, ATP luminescence; active compounds read low. viability, % at 10 µM. 1.1% of 85,000 active. AID 719;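 active = viability at or below 50% in the single dose screen; inactive = viability above 50%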;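 note: compound exposure lasted 72 h before the ATP readout; 100% = median luminescence of untreated cell-only wells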
#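 Material: human lung fibroblast line LL 47, low passage; Evaluation: viability percentage against median untreated-cell control; Buffer or medium: 15% FBS in IMEM; Incubation: 72 h compound exposure at 37 °C after overnight plating; Dosing: 0.1% DMSO in all compound wells; Measured by: CellTiter-Glo luminescence.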
# H69AR growth 86K: growth inhibitors of human H69AR lung tumor cells; H69AR lung tumor viability, ATP luminescence, 72 h; active compounds read low; viability, % at 10 µM; 6% of 85,000 active; AID 598;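 active = viability at or below 40%; inactive = viability above 40%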;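 note: multidrug resistant small cell line overexpressing MRP-1 efflux transporter; 100% = mean luminescence of untreated control wells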
# HCT116 bCat-KO: beta-catenin-lacking colon tumor cell growth suppression. 1.5% of 140,000 active. viability, % at 10 µM. AID 818. HCT116 beta-catenin knockout viability, CellTiter-Glo, 60 h; active compounds read low;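 active = viability at or under a set limit, the compound median less 4 SD, cut at about 6% in these data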;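 note: 0% = Hyamine 1622 control at 20 µM and 100% = untreated cell control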
# PTEN del growth: PTEN-deleted cell growth suppression; HCT116 PTEN-null viability, CellTiter-Glo, 60 h; active compounds read low; viability, % at 10 µM; 1.2% of 140,000 active; AID 827;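 active = viability at or below a set limit, 4 SD under the median of all tested compounds, cut at about 3.7% in these data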;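 note: PTEN knockout HCT116 line with beta catenin targeted HCT116 as companion control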
# The depositor's hits bear a star; . = no result given. The entries come from a sample that favours hits as a whole.
SMILES,HUVEC prolif 384,Lung fibro prol,H69AR growth 86K,HCT116 bCat-KO,PTEN del growth
O=C(CCCc1nc2ccccc2s1)NCc1ccccc1F,.,.,.,95,95
Cc1ccc(-n2nc3c([n+]2[O-])CCc2c-3no[n+]2[O-])cc1,97,94,38*,26,19
Oc1ccccc1-c1nnc(SCCN2CCOCC2)n1Cc1ccccc1,88,24*,15*,2.7*,2.4*
COCc1cc(=O)[nH]c(Nc2nc(C)c3ccccc3n2)n1,84,48*,27*,1.7*,2.3*
O=C(Nc1cccnc1)c1cc(-c2ccc3c(c2)OCO3)on1,88,92,93,91,100
CCc1c(C)c(C#N)c2nc3ccccc3n2c1NCc1ccco1,85,92,36*,83,77
Cc1ccccc1C1(CCN2CCCCC2)CCOC(C)(C)C1 (stereo unspecified),.,.,.,94,99
O=C(COC(=O)CCc1c[nH]c2ccccc12)NC(c1ccccc1)c1ccccc1,.,.,.,95,97
COC(=O)c1ccc(C(=O)NC(=S)Nc2ccc3nc(SC)sc3c2)cc1,.,.,.,0.9*,1.5*
CCOc1cc2[nH]c(=S)n(CCN3CCC(C)CC3)c(=O)c2cc1OCC,96,101,58,60,64
[O-][n+]1onc2c1CCc1nnc(-c3ccccc3)cc1-2,105,90,35*,73,70
CCn1c2c(c3cc(Br)ccc31)CCC/C2=N\O,49,84,86,81,79
COc1ccc(OC)c(S(=O)(=O)NC2CCN(Cc3ccccc3)CC2)c1,90,103,76,59,66
Cc1nc(N2CCC(C)CC2)c2oc3ccccc3c2n1,82,97,34*,44,48
COc1cc(CNCCc2c[nH]c3ccccc23)ccc1OCc1ccc(F)cc1,.,.,.,1.5*,2.0*
COc1ccc(OC)c(C(=O)CSc2nnc(-c3ccc(OC)c(OC)c3)o2)c1,67,30*,84,86,89
Cc1cc(=O)oc(C)c1C(=O)N1CCc2c([nH]c3ccccc23)C1C(C)C (stereo unspecified),97,98,82,76,80
O=C(Cn1ccc(C(F)(F)F)n1)N/N=C/c1ccc2c(c1)OCO2,.,.,.,91,87
COc1ccc(CNCCC(c2ccc(F)cc2)c2ccc(OC)cc2)cc1 (stereo unspecified),.,.,.,1.9*,9
CCOC(=O)C1=C(C)N=c2s/c(=C\c3ccncc3)c(=O)n2C1c1ccc2c(c1)OCO2 (stereo unspecified),50,71,3.0*,13,10
S=C(Nc1ccc(N2CCOCC2)cc1)Nc1ccc2nc(-c3ccco3)c(-c3ccco3)nc2c1,54,113,33*,68,77
CCC(=O)N(C)CCc1cc2c(c(OC)c1/C=N/NC(=O)c1ccc(Br)cc1)OCO2,.,.,.,93,91
O=C(NNC(=S)Nc1ccccc1)c1ccco1,.,.,.,95,98
CCn1c(SCC(=O)N2CCCc3ccccc32)nnc1-c1c[nH]c2ccccc12,95,108,23*,94,82
Cc1ccc(-c2nnn(CC(=O)N(Cc3cccs3)C(C(=O)NC3CCCCC3)c3ccco3)n2)o1 (stereo unspecified),77,107,19*,95,96
SMILES,HUVEC prolif 384,Lung fibro prol,H69AR growth 86K,HCT116 bCat-KO,PTEN del growth
COc1ccc(/C=N/NC(=O)c2c(-c3ccccc3)noc2C)cc1,.,.,.,105,96
Cc1cc(C)nc(/N=C(\N)Nc2ccc(F)c([N+](=O)[O-])c2)n1,.,.,.,27,26
Cc1cc2c(N=O)c(NO)ccc2[nH]1,60,1.9*,.,4.7*,5
COc1ccc(C2c3ccc4ccccc4c3Oc3ncn4nc(Cc5ccccc5)nc4c32)cc1OC (stereo unspecified),.,.,.,84,71
O=C(Nc1cccc(Cl)c1)Nc1nnc(CSCCOc2ccc(Cl)cc2)s1,.,.,.,4.2*,6
O=C1[C@@H]2[C@@H]3C[C@@H]([C@H]4ON=C(c5ccc(OCc6ccccc6)cc5)[C@@H]34)[C@@H]2C(=O)N1c1ccc2c(c1)OCO2,.,.,.,83,86
N/C(=N\c1nc2ccccc2o1)NC(=O)c1ccccc1F,92,104,75,101,92
Cc1nn(C)cc1/C=C/C(=O)c1cccs1,102,103,39*,67,67
COCCNC(=O)COC(=O)/C=C/c1c(C)nn(Cc2ccc(Cl)cc2Cl)c1Cl,87,96,85,82,79
Cc1ccc(-n2nnc3c(=O)n(Cc4cc(C)ccc4C)cnc32)cc1,63,99,33*,75,80
